Compound activity (PubChem BioAssay)
Most compounds without a hit are left out; they make up all but 12% or so of the library.
CHOP inh: inhibitors of CHOP induction in ER stress response; inhibition, % at 10 µM; AID 2732; 220,000 compounds, 3.8% hits; CHO-K1 CHOP-promoter luciferase, tunicamycin-induced, 15-18 h;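 active means compounds that reduced the stress-induced luciferase reporter signal by more than about 70% of percent inhibition, limit read from the data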
Wee1 stabilizer: blocks degradation of human Wee1 kinase | reporter increase, % at 5 µM | 220,000 compounds, 1.2% hits | P30291 | AID 1321 | HeLa Luc-Wee1K328M stability, luciferase luminescence; 100% = proteasome inhibitor MG132 effect;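 active means activation above the mean of all tested compounds plus 3 SD, set per screening run, cut at about 8.8% in these data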;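 further: cells exposed to compound for 20 h before luminescence read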
Rad51 HR inh: Rad51 (human) homologous recombination inhibition. Q06609. hRad51 DNA strand exchange, fluorescence dequenching. inhibition, % at 10 µM. 200,000 compounds, 0.085% hits. AID 1385;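 active means inhibition above 40% at the single screening dose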
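Material: hRad51 filaments on single-stranded DNA; Reagent: Donor/quencher-labelled 47-bp dsDNA substrate; Compound: 10 µM final, single point; Schedule: 37 °C 15-min filament assembly, 30-min compound preincubation, 15-min exchange; Technique: FRET fluorescence, excitation 485 nm, emission 520 nm; Benchmarks: control wells and blank wells on each plate.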
Arbovirus anti: antivirals against arbovirus infection; inhibition, % at 10 µM; arbovirus infection cell-based antiviral screen; 200,000 compounds, 0.37% hits; AID 1251; in the data active means inhibition above about 30%
PKD1 inh: inhibitors of human PKD1 kinase; inhibition, % (concentration not given with the values); Q15139; 200,000 compounds, 0.056% hits; PKD1 kinase fluorescence polarization assay
Lmaj promast: reduces viability of Leishmania major promastigotes. inhibition, % at 10 µM. AID 1063. resazurin fluorescence viability. 200,000 compounds, 9% hits;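 further: promastigotes grown with compound for 44 hours at 28 °C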
A number is an active result; . = inactive; / = no result given. Unless noted, no stated cut-off is given here; in the data, active means inhibition above about 50%; inactive means the rest.

SMILES	CHOP inh	Wee1 stabilizer	Rad51 HR inh	Arbovirus anti	PKD1 inh	Lmaj promast
CCN(CC)C1CC(=O)N(c2cccc(C)c2)C1=O (stereo unspecified)	.	10.0	.	.	.	.
Cc1ccn2cc(-c3ccc(NC(=O)c4ccco4)cc3)nc2c1	.	.	/	.	.	68
CC1=NOC(=O)/C1=C\c1ccc(-c2ccc(Cl)c(C(=O)O)c2)o1	.	.	.	.	.	.
Cc1ccc2cc(CCNC(=O)Cc3cccs3)c(=O)[nH]c2c1	.	.	/	.	.	.
O=C(NN=C1CCCC1)c1ccccc1OCc1ccc(Cl)cc1	.	.	.	.	.	.
CCc1ccc(OCc2nnc(NC(=O)c3cccs3)s2)cc1	72	.	.	.	.	.
O=C(/C=C\c1ccccc1[N+](=O)[O-])Nc1ccccc1	.	.	/	.	.	.
O=C(/C=C/c1ccc(S(=O)(=O)NCc2ccco2)cc1)NCc1cccc(Cl)c1	.	.	.	.	.	94
O=C(NCCN1CCOCC1)C1CCN(c2ncnc3c2sc2cccc(F)c23)CC1	.	.	.	.	.	.
Cc1c(C#N)c(N)nc(Cl)c1C#N	.	.	.	.	115.4	.
CCOC(=O)c1ccccc1NC(=O)c1ccc2nccnc2c1	.	.	.	.	.	.
Cc1ccc(N2C(=O)CSC2c2cccnc2)c(Cl)c1 (stereo unspecified)	.	.	.	/	/	/
CCOC(=O)C1CCCN(Cc2ccccc2Cl)C1 (stereo unspecified)	.	.	/	87.7	.	.
O=C(CNC(=O)c1ccccn1)N/N=C/c1ccc2c(c1)OCO2	.	.	.	.	.	63.0
COCCOC(=O)c1c(C)oc2ccc(OC(=O)c3ccco3)cc12	.	.	/	.	.	.
COc1ccccc1N1CCN(C(CNC(=O)c2ccco2)c2cccnc2)CC1 (stereo unspecified)	.	.	.	.	.	80.8
Cc1oc(-c2cc(F)ccc2F)nc1CN1CCN(c2cnccn2)CC1	.	.	/	.	.	.
Cc1cc(NC(=O)c2c(-c3c(Cl)cccc3Cl)noc2C)n(C)n1	.	.	.	/	/	/
Cc1cc2oc(=O)cc(CN3CCN(S(=O)(=O)/C=C/c4ccccc4)CC3)c2cc1C	.	.	.	.	.	96
COc1ccc(CCNc2nc(N3CCCCC3)nc(N3CCCCC3)n2)cc1OC	.	.	/	.	.	95
CCOc1ccc(/C=N/NC(=O)CSc2n[nH]c(=O)[nH]c2=O)cc1OC	.	.	.	.	.	.
CCCCN(CCCC)S(=O)(=O)c1c(C)[nH]c(=O)[nH]c1=O	.	.	.	.	.	.
COc1cc(/C=N/NC(=O)CCC(=O)NC2CCCCC2)ccc1C	.	.	.	.	.	.
O=C(NC(=S)NCCc1ccccc1)C1CCCCC1	.	.	.	.	.	88
CN(c1cccc(NC(=O)CCSc2ccccc2)c1)S(C)(=O)=O	.	.	.	.	.	.
SMILES	CHOP inh	Wee1 stabilizer	Rad51 HR inh	Arbovirus anti	PKD1 inh	Lmaj promast
O=CN(c1ccccc1)c1ccc2ccccc2c1	.	.	.	.	.	.
CCc1ccc(N(C(=O)c2csnn2)C(C(=O)NC(C)(C)CC)c2cccnc2)cc1 (stereo unspecified)	.	.	.	.	.	.
O=C1CC(c2cccc([N+](=O)[O-])c2)c2ccc3ccccc3c2N1 (stereo unspecified)	.	.	.	36	.	.
O=C(O)CCNc1nc(-c2ccccc2)nc2ccccc12	.	.	.	.	.	.
O=C(CC(=O)c1cc(Cl)ccc1O)c1ccccc1	110.3	.	.	.	.	99.5
N#CC(C#N)=Cc1cccn1-c1ccc(S(N)(=O)=O)cc1	.	.	/	.	.	.
Cc1ccc(-c2nc(CS(=O)(=O)CC(=O)N3CCc4ccccc4C3)c(C)o2)cc1	72.4	.	.	.	.	.
CC(=O)c1ccc(S(=O)(=O)Nc2ccc(-c3cn4c(n3)SCC4)cc2)cc1	.	.	.	.	.	.
CCn1nc(C)c(CNC(=O)Nc2ccccc2C(=O)OC)c1C	.	.	.	.	.	.
O=C(CCCN1C(=O)/C(=C/c2cccs2)SC1=S)Nc1cccc(C(=O)O)c1	.	.	.	38.1	.	.
CCn1c(SCC(=O)NCc2ccco2)nnc1-c1c[nH]c2ccccc12	.	.	.	.	.	.
Fc1ccc(Cn2c(-c3cscn3)nc3ccccc32)c(Cl)c1	93.8	.	.	.	.	.
CSc1ncccc1C(=O)OCc1cccc([N+](=O)[O-])c1	.	.	.	.	.	.
COC(=O)C1(O)CC(C(C)C)=NN1C(=O)c1ccccc1 (stereo unspecified)	.	.	/	.	.	.
CCCCCCSC1=C(C#N)C(c2ccccc2)CC(=O)N1 (stereo unspecified)	77.4	.	.	.	.	.
Cn1cc([N+](=O)[O-])c(C(=O)Nc2cc(Oc3cccnc3)cc([N+](=O)[O-])c2)n1	.	.	.	.	.	.
O=C(Cn1cc(C(F)(F)F)cc(Cl)c1=O)Nc1cccc(Cl)c1	.	.	/	.	.	.
CCOC(=O)C1CCCN(Cc2nc(N)nc(Nc3ccc(Cl)cc3)n2)C1 (stereo unspecified)	.	.	.	.	.	71.2
CCn1c(CCNC(=O)c2ccc(OC)cc2)nnc1SCc1ccc(Cl)cc1Cl	.	.	.	.	.	91
Cc1ccccc1-c1cc(C(=O)Nc2nc3c(s2)CCCC3)c2ccccc2n1	.	.	.	.	.	65
C=CCn1c(-c2cc(-c3ccc(C)cc3)nc3ccccc23)n[nH]c1=S	70	.	.	.	.	.
O=C(CN1CCCCCC1)N/N=C/c1cccc(Cl)c1Cl	.	.	.	.	.	62
O=C(CSc1nc(CCC2CCCC2)nc2ccccc12)NCc1ccc2c(c1)OCO2	95	.	.	.	.	.
C=CCN1C(c2cccc(C(F)(F)F)c2)=CS/C1=C(/C#N)c1nnc(N2CCOCC2)n1-c1ccccc1	.	.	/	.	.	.
Cc1ccc(S(=O)(=O)N(C)c2c(C)ccc(S(=O)(=O)N3CCN(C)CC3)c2C)cc1	.	.	/	.	.	.
CC(=O)Nc1cccc(-c2cn3ccc(C)cc3n2)c1	.	.	.	.	.	.
Cc1sc2nc(C(C)Nc3ccccc3N3CCOCC3)[nH]c(=O)c2c1C (stereo unspecified)	74.7	.	.	.	.	.
COc1ccc2c(c1)C(=O)CC(O)(C(F)F)O2 (stereo unspecified)	.	9.8	/	/	/	/
CC(=O)Nc1ccc(S(=O)(=O)Nc2cccn(Cc3ccc(C)cc3)c2=O)cc1	.	.	.	.	.	.
Cc1ccc2c(c1)N(CC(=O)N1CCCCC1c1cccnc1)C(=O)CO2 (stereo unspecified)	.	.	/	.	.	77
